Shown are actives, neighbours in structure and some others; about 1.7% of the full set was active somewhere.
Rce1 inhib: yeast Ras-converting enzyme inhibition; Q03530; yeast membranes, quenched prenylated peptide cleavage fluorescence; calls only; hit rate 0.27% among 290,000; AID 2563;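 active = fall in fluorescence gain of 50% or more versus controls, with final raw signal at or below 3038400; inconclusive = same 50% fall but final raw signal above 3038400; inactive = fall in fluorescence gain under 50%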;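 note: plate controls were neutral control wells for no effect and wells lacking membranes for full effect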
Runt-SMMHC FRET: blocks binding of human RUNX1 Runt domain to CBFb-SMMHC | Q01196+Q13951 | Cerulean-Runt/Venus-CBFb-SMMHC FRET ratio 530/480, 1 h | inhibition, % at 20 µM | hit rate 0.74% among 220,000 | AID 1434;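 active = mean inhibition across duplicate retests at 20 µM reaching about 50%, limit read from the data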;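 note: 0% = DMSO wells and 100% = wells with excess untagged CBFb-SMMHC; inhibitors lower the FRET ratio by blocking Runt binding to CBFb-SMMHC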
Target sequence (Q01196 whole entry, looked up, the tested form may be a part): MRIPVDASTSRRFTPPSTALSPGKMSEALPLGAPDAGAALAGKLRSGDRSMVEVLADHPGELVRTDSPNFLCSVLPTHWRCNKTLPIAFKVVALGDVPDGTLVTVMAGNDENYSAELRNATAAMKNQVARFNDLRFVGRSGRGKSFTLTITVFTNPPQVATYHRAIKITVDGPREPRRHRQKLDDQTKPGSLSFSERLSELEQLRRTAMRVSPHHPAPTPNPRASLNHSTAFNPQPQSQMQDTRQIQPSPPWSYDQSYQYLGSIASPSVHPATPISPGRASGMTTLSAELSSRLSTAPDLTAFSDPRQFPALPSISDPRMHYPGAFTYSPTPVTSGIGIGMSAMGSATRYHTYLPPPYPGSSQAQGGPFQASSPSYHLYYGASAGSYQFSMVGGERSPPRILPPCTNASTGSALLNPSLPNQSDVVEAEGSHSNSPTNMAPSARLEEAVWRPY
Target sequence (Q13951 whole entry, looked up, the tested form may be a part): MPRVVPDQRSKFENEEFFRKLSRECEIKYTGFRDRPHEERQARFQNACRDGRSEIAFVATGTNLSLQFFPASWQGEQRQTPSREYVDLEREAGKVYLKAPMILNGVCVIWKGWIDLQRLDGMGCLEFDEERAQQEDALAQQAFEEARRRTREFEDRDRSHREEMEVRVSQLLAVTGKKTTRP
Vif imaging: HIV Vif inhibition. HEK293T cells, Vif self-association by quenched fluorescence, imaging, 24 h. hit rate 0.35% among 340,000. AID 602346. inhibition, % at 7.49 µM; in the data active = inhibition above about 50%, passing the limit was not always enough; inconclusive = no clear call, values can overlap the other calls; inactive = below about 31%
RanGTP-Impb inh: inhibitors of RanGTP-importin-beta interaction, primary screen, biochemical, FRET, CFP-Ran, YFP-importin-beta, homogeneous; AID 2216; cell-free CFP-Ran/YFP-importin-beta FRET ratio; inhibition, % (test concentration not listed); hit rate 1.1% among 300,000;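 active = more than half of the replicate wells show a fall in the fluorescence ratio signal beyond about 16%, limit read from the data, passing the limit was not always enough; inconclusive = exactly half of the replicate wells pass the set limit; inactive = fewer than half of replicates pass the limit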;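 note: 0% = DMSO wells and 100% = Ran loaded with GDP instead of GTP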
Runt-CBFb FRET: Runt domain-CBFb interaction inhibition. Cerulean-Runt/Venus-CBFb FRET ratio 530/480, 1 h. inhibition, % at 20 µM. AID 1496. Q01196+Q13951. hit rate 0.46% among 220,000;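 active = inhibition over about 50% at 20 µM in the single-dose screen, limit read from the data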;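 note: 0% = DMSO wells and 100% = excess unlabeled CBFb competitor control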
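Assay system: Cerulean-Runt domain fusion protein, energy donor; Signal: fluorescence energy transfer, 422 nm excitation, 530/480 nm emission; Timing: 1 h compound exposure, room temperature; Control set: unlabeled CBFb; Medium: Tris buffer pH 7.5 with salts and BSA; Compound: single test concentration of 20 µM, 1% DMSO final; Probe or stimulus: Venus-CBFb 100 nM.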
YIC FRET counter: counter-screen for RanGTP-importin-beta inhibitors: YIC FRET probe; shares compounds with RanGTP-Impb inh; Purified YIC probe, intramolecular FRET ratio YFP/CFP; IC50, µM; hit rate 40% among 1,000; AID 435026;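 active = fitted half-maximal inhibitory concentration no more than tenfold above the top dose tested; inconclusive = flat fit with 30 to 70% activity, or poor fit; inactive = half-maximal concentration beyond tenfold above the top dose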
* marks the source's active call; other numbers are inactive results; i = inactive; ? = inconclusive; . = no result given.

SMILES	Rce1 inhib	Runt-SMMHC FRET	Vif imaging	RanGTP-Impb inh	Runt-CBFb FRET	YIC FRET counter
COc1ccc(C#CC2=CC(=O)CC(C)(C)C2)cc1	.	.	-2.2	.	.	.
CCC(C)c1ccc(-c2cc(C(=O)OCC(=O)Nc3cc(C)on3)c3ccccc3n2)cc1 (stereo unspecified)	i	2.0	6.2	2.1	-1.1	.
N#Cc1cc2cc3c(cc2nc1SCC(=O)N1CCOCC1)OCCO3	i	.	10.3	7.8	.	.
CC(C)Cc1nn2c(N)c(/C=C3\C=Nc4ccccc43)c(=O)nc2s1	.	-53.5	0.9	24.6*	-85.0	>50
CCCc1ccc2oc(C(=O)NCCCN3CCOCC3)c(C)c2c1	i	.	0.8	0.8	.	.
CCn1c(SCC(=O)N(Cc2ccccc2)C2CCS(=O)(=O)C2)nc2ccccc2c1=O (stereo unspecified)	i	-0.2	1.0	20.2*	-1.6	>50
Cc1cccc(Nc2nnc(SCC(=O)NCC3CCCO3)s2)c1C (stereo unspecified)	.	.	-1.0	.	.	.
COCCOC(=O)C1=C(C)NC(=O)NC1c1cccc2ccccc12 (stereo unspecified)	i	.	4.9	22.0*	.	>50
CCc1ccc(-c2nc(CSCC(=O)N3CCN(c4ccccn4)CC3)c(C)o2)cc1	i	-2.4	-3.7	18.5*	-3.1	>50
Cc1cc(C)c2nc(N3CCOCC3)c(C#N)cc2c1	i	.	-2.3	24.0*	.	18.7*
CCCCc1ncc(CN2CCC(n3nccc3NC(=O)c3ccccc3Cl)CC2)[nH]1	i	.	7.1	2.7	.	.
COc1ccc2[nH]c(C(=O)O)c(CCN3C(=O)c4cccc([N+](=O)[O-])c4C3=O)c2c1	.	-2.5	-3.4	-1.6	0.7	.
COc1cccc(CNc2nc3cc(-c4ccccc4C)sc3c(=O)n2C)c1OC	.	.	-6.0	.	.	.
COc1ccc(N2C(=O)C3C4C=CC(CC4)C3C2=O)c([N+](=O)[O-])c1 (stereo unspecified)	i	0.9	17.7	-0.7	0.0	.
N#C/C(=C\N1CCN(Cc2ccc3c(c2)OCO3)CC1)c1nc2ccccc2s1	i	3.0	3.7	20.0*	0.4	>50
COc1cccc(NC(=O)c2cc3c(=O)n4ccccc4nc3n(CC(C)C)c2=N)c1	i	12.5	9.1	5.1	1.5	.
CCn1c(=O)c(-c2cc(=O)[nH][nH]2)c(O)c2ccccc21	i	-7.1	0.7	0.4	0.4	.
CN(C)S(=O)(=O)c1cccc(NC(=O)CNC2CCCCC2)c1	i	0.1	0.1	27.0*	-2.2	>50
CCc1ccc(CNc2ccc3c(c2)ncn3C(C)(C)C)cc1	i	.	6.1	17.8*	.	>50
COc1cccc(N(CC(=O)NCC2CCCO2)C(=O)CCC(=O)Nc2nccs2)c1 (stereo unspecified)	i	2.3	-4.8	1.0	-0.3	.
O=C(Cc1n[nH]c(=O)c2ccccc12)NCc1ccccn1	i	3.6	2.2	22.8*	1.2	>50
CCN(CC)c1ccc(/C=N/NC(=O)c2ccco2)cc1	i	-8.3	6.7	2.7	-0.5	.
O=C(Nc1ccc(Cl)cc1)c1cncs1	i	.	-7.1	0.6	.	.
Nc1nc2nn(-c3ccccc3)nc2c(=O)[nH]1	i	-0.5	3.4	1.0	-1.6	.
Cc1c(C(=O)NCc2ccc3c(c2)OCCO3)sc(=O)n1Cc1cccc(C(F)(F)F)c1	.	.	-3.7	.	.	.
SMILES	Rce1 inhib	Runt-SMMHC FRET	Vif imaging	RanGTP-Impb inh	Runt-CBFb FRET	YIC FRET counter
O=c1[nH]c2c(s1)C(c1ccco1)C1C3CCC(C3)C1S2 (stereo unspecified)	i	4.1	-7.1	24.3*	7.7	>50
CCOC(=O)N1CCN(c2cc(=O)n(Cc3ccc(F)cc3)c(=O)[nH]2)CC1	i	-0.6	-2.6	25.8*	-2.0	>50
COC(=O)CSc1nc2sc3c(c2c(=O)n1-c1ccc(OC)cc1)CCN(C)C3	i	.	5.3	-4.0	.	.
CCCn1c(SCC(=O)NNC(=O)c2ccc(OC)cc2)nnc1C(C)C	i	.	16.2	-1.2	.	.
COc1ccc(Cl)cc1S(=O)(=O)Nc1noc2ccccc12	i	.	2.9	15.7*	.	>50
O=C(NCCCN1CCOCC1)C1CCN(S(=O)(=O)c2cccc(Cl)c2Cl)CC1	i	.	-0.9	.	.	.
CCN1CCN(c2cc(=O)n(Cc3ccc(F)cc3)c(=O)[nH]2)CC1	i	-6.1	-9.0	28.8*	-78.7	>50
Cc1c(O)c(CN2CCCCC2)cc2c3c(c(=O)oc12)CCC3	i	58.5*	-5.2	36.8*	90.1*	13.9*
